According to ChEMBL document CHEMBL4689842, “EUbOPEN Chemogenomics Library wave 1” (2021):

Tested on: HEK-293T
Test: Multiplex assay against HEK293T;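 for Population Tubulin-Different-Phenotype (%): share of the cells with healthy nuclei that show this phenotype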
Format: toxicity, cell-based
Settings: human
How it was run: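 Phenotypes for tubulin, mitochondrial mass and membrane permeability are expressed as per cents of healthy-nucleus cells. Cells were stained live at seeding with Hoechst33342, BioTracker Green Microtubule Cytoskeleton Dye, MitoTracker Red and Annexin V Alexa Fluor 680, then imaged after compound addition on a CQ1 microscope at 37°C and 5% CO2. Machine-learning gating in CellPathfinder separated Hoechst high-intensity objects from normal cells, divided normal cells by nuclear state (healthy, pyknosed, fragmented) and divided pyknosed cells into mitotic or apoptotic.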

[1] = 12 h, 1 µM, compound concentration 1 uM, replicate 1
[2] = 12 h, 1 µM, compound concentration 1 uM, replicate 2
[3] = 12 h, 10 µM, compound concentration 10 uM, replicate 1
[4] = 12 h, 10 µM, compound concentration 10 uM, replicate 2
[5] = 24 h, 1 µM, compound concentration 1 uM, replicate 1
[6] = 24 h, 1 µM, compound concentration 1 uM, replicate 2
[7] = 24 h, 10 µM, compound concentration 10 uM, replicate 1
[8] = 24 h, 10 µM, compound concentration 10 uM, replicate 2
[9] = 48 h, 1 µM, compound concentration 1 uM, replicate 1
[10] = 48 h, 1 µM, compound concentration 1 uM, replicate 2
[11] = 48 h, 10 µM, compound concentration 10 uM, replicate 1
[12] = 48 h, 10 µM, compound concentration 10 uM, replicate 2

CN1CCN(Cc2ccc(Nc3ncc(Cl)c(Nc4ccccc4S(=O)(=O)N(C)C)n3)cc2)CC1 [DUBERMATINIB]
Population Apoptotic (%) [1]: 48% | Population Fragmented Nuclei (%) [1]: 14% | Population Healthy Nuclei (%) [1]: 42% | Population Hoechst High Intensity Objects (%) [1]: 12% | Population Membrane Permeable-Phenotype (%) [1]: 0% | Population Mitochondria Different-Phenotype (%) [1]: 72% | Population Mitotic Cells (%) [1]: 51% | Population Normal (%) [1]: 87% | Population Pyknosed Nuclei (%) [1]: 42% | Population Tubulin-Different-Phenotype (%) [1]: 35% | Total Cell Count [1]: 297 | Population Apoptotic (%) [2]: 13% | Population Fragmented Nuclei (%) [2]: 8% | Population Healthy Nuclei (%) [2]: 55% | Population Hoechst High Intensity Objects (%) [2]: 2% | Population Membrane Permeable-Phenotype (%) [2]: 5% | Population Mitochondria Different-Phenotype (%) [2]: 14% | Population Mitotic Cells (%) [2]: 86% | Population Normal (%) [2]: 97% | Population Pyknosed Nuclei (%) [2]: 35% | Population Tubulin-Different-Phenotype (%) [2]: 14% | Total Cell Count [2]: 174 | Population Apoptotic (%) [3]: 62% | Population Fragmented Nuclei (%) [3]: 11% | Population Healthy Nuclei (%) [3]: 40% | Population Hoechst High Intensity Objects (%) [3]: 18% | Population Membrane Permeable-Phenotype (%) [3]: 1% | Population Mitochondria Different-Phenotype (%) [3]: 96% | Population Mitotic Cells (%) [3]: 38% | Population Normal (%) [3]: 81% | Population Pyknosed Nuclei (%) [3]: 47% | Population Tubulin-Different-Phenotype (%) [3]: 88% | Total Cell Count [3]: 258 | Population Apoptotic (%) [4]: 16% | Population Fragmented Nuclei (%) [4]: 14% | Population Healthy Nuclei (%) [4]: 59% | Population Hoechst High Intensity Objects (%) [4]: 4% | Population Membrane Permeable-Phenotype (%) [4]: 2% | Population Mitochondria Different-Phenotype (%) [4]: 32% | Population Mitotic Cells (%) [4]: 83% | Population Normal (%) [4]: 95% | Population Pyknosed Nuclei (%) [4]: 26% | Population Tubulin-Different-Phenotype (%) [4]: 33% | Total Cell Count [4]: 214 | Population Apoptotic (%) [5]: 53% | Population Fragmented Nuclei (%) [5]: 15% | Population Healthy Nuclei (%) [5]: 45% | Population Hoechst High Intensity Objects (%) [5]: 10% | Population Membrane Permeable-Phenotype (%) [5]: 0% | Population Mitochondria Different-Phenotype (%) [5]: 59% | Population Mitotic Cells (%) [5]: 46% | Population Normal (%) [5]: 89% | Population Pyknosed Nuclei (%) [5]: 39% | Population Tubulin-Different-Phenotype (%) [5]: 31% | Total Cell Count [5]: 290 | Population Apoptotic (%) [6]: 27% | Population Fragmented Nuclei (%) [6]: 19% | Population Healthy Nuclei (%) [6]: 69% | Population Hoechst High Intensity Objects (%) [6]: 3% | Population Membrane Permeable-Phenotype (%) [6]: 16% | Population Mitochondria Different-Phenotype (%) [6]: 5% | Population Mitotic Cells (%) [6]: 72% | Population Normal (%) [6]: 96% | Population Pyknosed Nuclei (%) [6]: 11% | Population Tubulin-Different-Phenotype (%) [6]: 17% | Total Cell Count [6]: 206 | Population Apoptotic (%) [7]: 69% | Population Fragmented Nuclei (%) [7]: 15% | Population Healthy Nuclei (%) [7]: 33% | Population Hoechst High Intensity Objects (%) [7]: 18% | Population Mitochondria Different-Phenotype (%) [7]: 88% | Population Mitotic Cells (%) [7]: 30% | Population Normal (%) [7]: 81% | Population Pyknosed Nuclei (%) [7]: 50% | Population Tubulin-Different-Phenotype (%) [7]: 80% | Total Cell Count [7]: 270 | Population Apoptotic (%) [8]: 28% | Population Fragmented Nuclei (%) [8]: 19% | Population Healthy Nuclei (%) [8]: 42% | Population Hoechst High Intensity Objects (%) [8]: 6% | Population Membrane Permeable-Phenotype (%) [8]: 1% | Population Mitochondria Different-Phenotype (%) [8]: 21% | Population Mitotic Cells (%) [8]: 71% | Population Normal (%) [8]: 93% | Population Pyknosed Nuclei (%) [8]: 38% | Population Tubulin-Different-Phenotype (%) [8]: 25% | Total Cell Count [8]: 222 | Population Apoptotic (%) [9]: 60% | Population Fragmented Nuclei (%) [9]: 26% | Population Healthy Nuclei (%) [9]: 51% | Population Hoechst High Intensity Objects (%) [9]: 10% | Population Membrane Permeable-Phenotype (%) [9]: 4% | Population Mitochondria Different-Phenotype (%) [9]: 26% | Population Mitotic Cells (%) [9]: 39% | Population Normal (%) [9]: 89% | Population Pyknosed Nuclei (%) [9]: 22% | Population Tubulin-Different-Phenotype (%) [9]: 24% | Total Cell Count [9]: 316 | Population Apoptotic (%) [10]: 38% | Population Fragmented Nuclei (%) [10]: 21% | Population Healthy Nuclei (%) [10]: 73% | Population Hoechst High Intensity Objects (%) [10]: 6% | Population Membrane Permeable-Phenotype (%) [10]: 20% | Population Mitochondria Different-Phenotype (%) [10]: 1% | Population Mitotic Cells (%) [10]: 61% | Population Normal (%) [10]: 93% | Population Pyknosed Nuclei (%) [10]: 5% | Population Tubulin-Different-Phenotype (%) [10]: 17% | Total Cell Count [10]: 259 | Population Apoptotic (%) [11]: 65% | Population Healthy Nuclei (%) [11]: 24% | Population Hoechst High Intensity Objects (%) [11]: 15% | Population Membrane Permeable-Phenotype (%) [11]: 0% | Population Mitochondria Different-Phenotype (%) [11]: 83% | Population Mitotic Cells (%) [11]: 34% | Population Normal (%) [11]: 84% | Population Pyknosed Nuclei (%) [11]: 58% | Population Tubulin-Different-Phenotype (%) [11]: 70% | Total Cell Count [11]: 267 | Population Apoptotic (%) [12]: 29% | Population Fragmented Nuclei (%) [12]: 17% | Population Healthy Nuclei (%) [12]: 36% | Population Hoechst High Intensity Objects (%) [12]: 6% | Population Membrane Permeable-Phenotype (%) [12]: 2% | Population Mitochondria Different-Phenotype (%) [12]: 32% | Population Mitotic Cells (%) [12]: 70% | Population Normal (%) [12]: 93% | Population Pyknosed Nuclei (%) [12]: 46% | Population Tubulin-Different-Phenotype (%) [12]: 35% | Total Cell Count [12]: 210
